In ChEMBL document CHEMBL4177559, “Design, Synthesis, and Evaluation of a Series of Novel Benzocyclobutene Derivatives as General Anesthetics” (J Med Chem, 2017):

What was measured:
[1] = Clearance in Sprague-Dawley rat at 1 mg/kg, iv administered as single dose; type: ADME, organism-based; conditions: in vivo
[2] = Therapeutic index, ratio of LD50 for toxicity in ICR mouse to ED50 for anesthetic effect in ICR mouse; type: organism-based; conditions: in vivo, read-out: Ratio LD50/ED50
Procedure, shortened: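 Fasted ICR mice (18−22 g, male and female), 7−9 dose groups of 10, given a single ~10 s iv bolus into the lateral tail vein in 5% DMSO, 5−10% Solutol HS-15, 85−90% saline. Loss of righting reflex scored; ED50 and LD50 derived by nonlinear fitting; TI = LD50/ED50.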

Mus musculus [3] = assay: Anesthetic activity in iv dosed ICR mouse assessed as dose required to produce anesthesia administered as single bolus dose; type: functional
Procedure, shortened: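 Fasted ICR mice (18−22 g, male and female) were randomised into 7−9 dose groups of 10 each. Each received one intravenous bolus over about 10 s in the lateral tail vein. Vehicle was 5% DMSO, 5−10% Solutol HS-15 and 85−90% saline. The endpoint was loss of righting reflex, and ED50 was derived by nonlinear fitting of dose–response.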

Mus musculus [4] = assay: Anesthetic activity in iv dosed ICR mouse assessed as onset time for loss of righting reflex administered as single bolus dose; type: functional
Procedure, shortened: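 ICR mice (fasted, 18−22 g, 10 per dose group, 7−9 groups) got one tail-vein iv bolus (~10 s) in 5% DMSO/5−10% Solutol HS-15/85−90% saline. Onset was the time from dosing to loss of righting reflex.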

Mus musculus [5] = assay: Anesthetic activity in iv dosed ICR mouse assessed as anesthetic duration time by measuring loss of righting reflex administered as single bolus dose; type: functional
Procedure, shortened: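 Fasted ICR mice (18−22 g, 10 per group) received a single ~10 s lateral tail-vein bolus in 5% DMSO/5−10% Solutol HS-15/saline. Duration was the time from dosing to recovery of righting reflex, recorded at the dose giving 100% loss of righting reflex.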

[6] = AUC in Sprague-Dawley rat at 1 mg/kg, iv administered as single dose; type: ADME, organism-based; conditions: in vivo
Rattus norvegicus = assay: Cmax in Sprague-Dawley rat at 1 mg/kg, iv administered as single dose; type: ADME, organism-based; parameters: dose 1 mg/kg, route intravenous; conditions: in vivo

| clearance [1] [mL/min/kg] | SMILES | selectivity ratio [2] | ED50 (Mus musculus [3]) [mg/kg] | Time (Mus musculus [4]) [s] | Time (Mus musculus [5]) [s] | AUC [6] [ng·h/mL] | Cmax (Rattus norvegicus) [ng/mL] |
| --- | --- | --- | --- | --- | --- | --- | --- |
| 77 | CC(C)c1ccc2c(c1O)[C@H](C)C2 |  |  |  |  |  |  |
| 67 | CC(C)c1ccc2c(c1O)[C@@H](C)C2 |  |  |  |  |  |  |
|  | CC(C)c1ccc2c(c1O)C(C)(N=[N+]=[N-])C2 (racemic) | 5.9 | 9.4 | <10 | 381.7 |  |  |
|  | CC(C)c1cccc(C(C)C)c1O [PROPOFOL] | 2.7 |  | <10 | 303.2 | 77 | 384 |
